# Assay results pooled from the literature.
# CDK4: Cyclin-dependent kinase 4 (CDK4, Homo sapiens, UniProt P11802)
# CDK4 with cyclin D1: Cyclin-dependent kinase 4, with cyclin D1 (CDK4, Homo sapiens, UniProt P11802)
# CDK4 with cyclin D3: Cyclin-dependent kinase 4, with cyclin D3 (CDK4, Homo sapiens, UniProt P11802)
SMILES,target,observed,mode,technique,tested at,endpoint,result
COc1ccc(C(=O)[C@H]2Cc3c(cc([N+](=O)[O-])cc3[N+](=O)[O-])[C@@H](O)[C@@]23C(=O)Nc2ccccc23)cc1,CDK4,cell-free assay,inhibitor,TR-FRET,1 µM,inhibition,39.3%
CC1CCCN1c1nccc(-c2cnn3ncccc23)n1 (stereo not drawn),CDK4 with cyclin D1,binding,,,1 µM,remaining binding,100%
CCOCCn1cc(C(=O)Nc2ccc(-n3nc(-c4cccnc4)cc3C(F)(F)F)cn2)ccc1=O,CDK4,cell-free assay,,competition with immobilised ligand,1 µM,remaining binding,87%
N[C@H]1CCN(c2nccc(-c3cnn4ncccc34)n2)C1,CDK4 with cyclin D1,binding,,,1 µM,remaining binding,100%
O=C(Nc1cnn(-c2csc(C(=O)NC3COC3)c2)c1)Nc1c(F)cccc1Cl,CDK4 with cyclin D3,enzyme activity,inhibitor,,5 µM,remaining activity,79.4%
COc1ccc2cc(OCC3(C(=O)O)CN(C(=O)c4ccc(F)cc4)C3)ccc2c1,CDK4 with cyclin D3,cell-free assay,,competition with immobilised ligand,1 µM,remaining binding,100%
O=C(c1ccccc1)[C@H]1Cc2c(cc([N+](=O)[O-])cc2[N+](=O)[O-])[C@H](O)[C@]12C(=O)Nc1ccccc12,CDK4,cell-free assay,inhibitor,TR-FRET,1 µM,inhibition,30.8%
CC(C)(C)c1nc2c(s1)c1nc(N)ncc1c1ccc(NS(=O)(=O)c3c(F)cccc3F)c(F)c12,CDK4 with cyclin D1,enzyme activity,inhibitor,radiometric,1 µM,remaining activity,88%
Nc1ncnc2occ(-c3ccc(NC(=O)Nc4cc(C(F)(F)F)ccc4F)cc3)c12,CDK4,cell-free assay,inhibitor,,20 µM,remaining signal,29%
CSc1cccnc1N1CCN(Cc2nc3ccccc3[nH]2)CC1,CDK4 with cyclin D3,cell-free assay,,competition with immobilised ligand,1 µM,remaining binding,82%
COc1cc(Cl)c(C(=O)N[C@@H](CN[C@H]2CC[C@@H](N)CC2)Cc2ccc(C#N)cc2)cc1-c1ccc(CN[C@H](C)c2ccc(C)cc2)o1,CDK4 with cyclin D3,enzyme activity,inhibitor,,1 µM,remaining activity,103%
O=C(NCc1ncc(C(F)(F)F)cc1Cl)c1ccc2c(c1)C1(CCS(=O)(=O)CC1)[C@H](C1CC1)N2S(=O)(=O)c1ccc(F)cc1,CDK4 with cyclin D3,cell-free assay,,competition with immobilised ligand,1 µM,remaining binding,88%
O=C1Nc2ccc(Cl)cc2C1=Cc1cc(Cl)c(O)c(Cl)c1,CDK4 with cyclin D1,cell-free assay,,,0.5 µM,remaining signal,94.7%
O=C(c1ccc(F)cc1)[C@H]1Cc2c(cc([N+](=O)[O-])cc2[N+](=O)[O-])[C@@H](O)[C@@]12C(=O)Nc1ccccc12,CDK4,cell-free assay,inhibitor,TR-FRET,1 µM,inhibition,48.2%
CCN(CC)CCNC(=O)c1c(C)[nH]c(/C=C2\C(=O)Nc3ccc(F)cc32)c1C,CDK4 with cyclin D1,cell-free assay,,,0.5 µM,remaining signal,81%
Cc1cnn2ncc(-c3ccnc(N(C)C)n3)c2c1,CDK4 with cyclin D3,binding,,,1 µM,remaining binding,83%
O=C1NC(=O)c2cc(Nc3ccc(F)cc3)c(Nc3ccc(F)cc3)cc21,CDK4 with cyclin D3,cell-free assay,,,0.5 µM,remaining signal,99%
CC(C)(O)[C@H]1CC[C@H](Nc2ccc3ncc(-c4cccc(C(F)(F)F)c4)n3n2)CC1,CDK4 with cyclin D1,enzyme activity,inhibitor,,1 µM,remaining activity,90.5%
Nc1nc(Nc2ccc(S(N)(=O)=O)cc2)sc1C(=O)c1ccccc1[N+](=O)[O-],CDK4,enzyme activity,inhibitor,,0.1 µM,inhibition,87%
O=C(c1ccccc1F)[C@H]1Cc2c(cc([N+](=O)[O-])cc2[N+](=O)[O-])[C@H](O)[C@]12C(=O)Nc1ccccc12,CDK4,cell-free assay,inhibitor,TR-FRET,1 µM,inhibition,29.3%
C[C@H]1CCN(c2nccc(-c3cnn4ncccc34)n2)C1,CDK4 with cyclin D3,binding,,,1 µM,remaining binding,62%
CO[C@@H](C)c1c(Nc2ccc([C@H](N(C)C(=O)C3CCS(=O)(=O)CC3)C(F)(F)F)cc2)cnc2cc(Cl)nn12,CDK4 with cyclin D1,cell-free assay,,competition with immobilised ligand,1 µM,remaining binding,100%
F[C@@H]1CCN(c2nccc(-c3cnn4ncccc34)n2)C1,CDK4,binding,,,1 µM,remaining binding,100%
CS(=O)(=O)c1cc(C2(NC(=O)c3cncc4c3cnn4-c3ccc(F)cc3)CC2)ccn1,CDK4 with cyclin D3,cell-free assay,,competition with immobilised ligand,1 µM,remaining binding,100%
C[C@@H]1CCN(C(=O)CC#N)C[C@@H]1N(C)c1ncnc2[nH]ccc12,CDK4 with cyclin D3,cell-free assay,inhibitor,,0.5 µM,remaining signal,99.9%
CNC(=O)Nc1ccc2c(c1)[C@@]1(CC2)OC(=O)N(CC(=O)N(Cc2ccc(F)cc2)[C@@H](C)C(F)(F)F)C1=O,CDK4,cell-free assay,,competition with immobilised ligand,1 µM,remaining binding,73%
CN(C)c1nccc(-c2cnn3ncccc23)n1,CDK4 with cyclin D1,binding,,,1 µM,remaining binding,100%
O=C(c1ccc(Br)cc1)[C@H]1Cc2c(cc([N+](=O)[O-])cc2[N+](=O)[O-])[C@@H](O)[C@@]12C(=O)Nc1ccccc12,CDK4,cell-free assay,inhibitor,TR-FRET,1 µM,inhibition,29.5%
Cc1sc(C(=O)NC2COC2)cc1-n1cc(NC(=O)Nc2c(F)cccc2Cl)cn1,CDK4 with cyclin D3,enzyme activity,inhibitor,,10 µM,remaining activity,96.5%
COc1ccc(OC)c2c(=S)c3ccccc3[nH]c12,CDK4 with cyclin D3,cell-free assay,,,0.5 µM,remaining signal,95.5%
CN(CCCC(F)(F)F)c1nccc(-c2cnn3ncccc23)n1,CDK4 with cyclin D3,binding,,,1 µM,remaining binding,100%
O=C(c1ccc(Cl)c(Cl)c1)[C@H]1Cc2c(cc([N+](=O)[O-])cc2[N+](=O)[O-])[C@H](O)[C@]12C(=O)Nc1ccccc12,CDK4,cell-free assay,inhibitor,TR-FRET,1 µM,inhibition,18.5%
COc1cc(-c2cn(C3CCc4c(F)cccc4N(CC(F)(F)F)C3=O)nn2)ccc1-n1cnc(C)c1 (stereo not drawn),CDK4 with cyclin D3,cell-free assay,,competition with immobilised ligand,1 µM,remaining binding,100%
Oc1cccc(-c2nc(N3CCOCC3)c3oc4ncccc4c3n2)c1,CDK4 with cyclin D1,cell-free assay,,,0.5 µM,remaining signal,102%
Cc1cnc(NC2CCOCC2)nc1-n1cnc(C(=O)NC(CN)c2cc(F)cc(Cl)c2)c1 (stereo not drawn),CDK4 with cyclin D3,enzyme activity,inhibitor,radiometric,1 µM,remaining activity,6%
COc1cc2c(cc1OC)-c1[nH]nc(Nc3cccc(F)c3)c1C2,CDK4 with cyclin D1,cell-free assay,,,0.5 µM,remaining signal,93.9%
CC(C)(C)c1nc(-c2cccc(NS(=O)(=O)c3c(F)cccc3F)c2F)c(-c2ccnc(N)n2)s1,CDK4 with cyclin D3,enzyme activity,inhibitor,radiometric,1 µM,remaining activity,119%
N#CCCc1ccc2c(c1)-c1[nH]c3ccc([N+](=O)[O-])cc3c1CC(=O)N2,CDK4 with cyclin D1,cell-free assay,,,0.5 µM,remaining signal,11.8%
O=C(Nc1cnn(-c2csc(C(=O)NC3COC3)c2)c1)Nc1ccccc1Cl,CDK4 with cyclin D1,enzyme activity,inhibitor,,5 µM,remaining activity,92.2%
